Data as given in ChEMBL document CHEMBL3091449, “Synthesis and antimicrobial profile of N-substituted imidazolium oximes and their monoquaternary salts against multidrug resistant bacteria” (2013).
In brackets after ≈: the same amount, converted by molar mass.

Legend:
Assay type in all cases: functional
Enterococcus faecalis [1] = test: Antibacterial activity against Enterococcus faecalis ATCC 29212 after 18 to 24 hrs by two-fold broth microdilution assay
How it was run: (§1)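 CLSI two-fold broth microdilution was used. Compounds were dissolved in DMSO, brought to 10 mg/mL in medium, then serially diluted in Mueller Hinton broth over 400–0.09 µg/mL. Overnight MHB cultures were diluted to 10^6 CFU/mL, and 10 µL was added per well. Plates were incubated 18–24 h at 37 °C, then 0.2 mg/mL INT was added for 30 min at 37 °C. MIC was the lowest concentration with no visible growth or pink colour, triplicate.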

Klebsiella pneumoniae [2] = test: Antibacterial activity against Klebsiella pneumoniae FNSST 011 assessed as diameter of zone of inhibition at 30 ug/disc after 24 hrs by disc diffusion method; settings: FNSST 011, 24 h, read-out: DIZ
How it was run: (§2)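 Ampicillin 30 µg discs were the positive control on Mueller Hinton agar. The agar was spread with 100 µL of a 10^6 cfu/mL overnight TSB culture grown at 37 °C. Plates were incubated 24 h at 37 °C, and zone diameter was read including the 6 mm disc, in triplicate, mean ± SE.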

Aeromonas hydrophila [3] = test: Antibacterial activity against Aeromonas hydrophila FNSST 014 assessed as diameter of zone of inhibition at 30 ug/disc after 24 hrs by disc diffusion method; settings: FNSST 014, 24 h, read-out: DIZ; how it was run: as §2
Enterobacter cloacae [4] = test: Antibacterial activity against CTX-15 expressing Enterobacter cloacae isolate 51 after 18 to 24 hrs by two-fold broth microdilution assay
Klebsiella pneumoniae [5] = test: Antibacterial activity against TEM-1/SHV-12 expressing Klebsiella pneumoniae isolate 303 after 18 to 24 hrs by two-fold broth microdilution assay; how it was run: as §1
Enterococcus faecalis [6] = test: Antibacterial activity against Enterococcus faecalis ATCC 29212 assessed as diameter of zone of inhibition at 30 ug/disc after 24 hrs by disc diffusion method; settings: ATCC 29212, 24 h, read-out: DIZ; how it was run: as §2
Clostridium perfringens [7] = test: Antibacterial activity against Clostridium perfringens FNSST 4999 assessed as diameter of zone of inhibition at 30 ug/disc after 24 hrs by disc diffusion method; settings: FNSST 4999, 24 h, read-out: DIZ
How it was run: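 Ampicillin 30 µg disc run as positive control in CLSI disc diffusion. 100 µL of 10^6 cfu/mL bacteria spread on Mueller Hinton agar, incubated 24 h at 37 °C. Zone diameter measured in mm including the disc, triplicate, mean ± SE.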

Enterobacter cloacae [8] = test: Antibacterial activity against TEM-1/CTX-M-15 expressing Enterobacter cloacae isolate 62 after 18 to 24 hrs by two-fold broth microdilution assay
Pseudomonas aeruginosa [9] = test: Antibacterial activity against Pseudomonas aeruginosa FNSST 982 assessed as diameter of zone of inhibition at 30 ug/disc after 24 hrs by disc diffusion method; settings: FNSST 982, 24 h, read-out: DIZ; how it was run: as §2
Staphylococcus aureus [10] = test: Antibacterial activity against Staphylococcus aureus ATCC 25923 assessed as diameter of zone of inhibition at 30 ug/disc after 24 hrs by disc diffusion method; settings: ATCC 25923, 24 h, read-out: DIZ; how it was run: as §2
Kluyvera intermedia = test: Antibacterial activity against TEM-1/SHV-12/[…] expressing Enterobacter intermedius isolate 243 after 18 to 24 hrs by two-fold broth microdilution assay; how it was run: as §1
Aeromonas caviae [11] = test: Antibacterial activity against TEM-1/CTX-M-15 expressing Aeromonas caviae isolate 260 after 18 to 24 hrs by two-fold broth microdilution assay; how it was run: as §1
Escherichia coli [12] = test: Antibacterial activity against Escherichia coli FNSST 982 assessed as diameter of zone of inhibition at 30 ug/disc after 24 hrs by disc diffusion method; settings: FNSST 982, 24 h, read-out: DIZ; how it was run: as §2
Aeromonas hydrophila [13] = test: Antibacterial activity against Aeromonas hydrophila FNSST 014 after 18 to 24 hrs by two-fold broth microdilution assay; how it was run: as §1
Bacillus cereus [14] = test: Antibacterial activity against Bacillus cereus ATCC 11778 after 18 to 24 hrs by two-fold broth microdilution assay; how it was run: as §1
Escherichia coli [15] = test: Antibacterial activity against […] expressing Escherichia coli isolate 4024 after 18 to 24 hrs by two-fold broth microdilution assay
How it was run: (§3)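 CLSI two-fold broth microdilution. Compounds dissolved in DMSO, 10 mg/mL stock, serially diluted to 400–0.09 µg/mL in Mueller Hinton broth. Wells inoculated with 10^6 CFU/mL bacteria and incubated 18–24 h at 37 °C. 0.2 mg/mL INT added for 30 min. MIC taken as the lowest concentration with no visible growth or pink colour. Triplicate.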

Aeromonas hydrophila [16] = test: Antibacterial activity against TEM-1/SHV-12 expressing Aeromonas hydrophila isolate 268 after 18 to 24 hrs by two-fold broth microdilution assay; how it was run: as §1
Pseudomonas aeruginosa [17] = test: Antibacterial activity against Pseudomonas aeruginosa FNSST 982 after 18 to 24 hrs by two-fold broth microdilution assay; how it was run: as §1
Clostridium perfringens [18] = test: Antibacterial activity against Clostridium perfringens FNSST 4999 after 18 to 24 hrs by two-fold broth microdilution assay; how it was run: as §3
Escherichia coli [19] = test: Antibacterial activity against Escherichia coli FNSST 982 after 18 to 24 hrs by two-fold broth microdilution assay; how it was run: as §1
Klebsiella pneumoniae [20] = test: Antibacterial activity against Klebsiella pneumoniae FNSST 011 after 18 to 24 hrs by two-fold broth microdilution assay; how it was run: as §1
Staphylococcus aureus [21] = test: Antibacterial activity against Staphylococcus aureus ATCC 25923 after 18 to 24 hrs by two-fold broth microdilution assay; how it was run: as §1
Enterobacter cloacae [22] = test: Antibacterial activity against TEM-1/SHV-12 expressing Enterobacter cloacae isolate 306 after 18 to 24 hrs by two-fold broth microdilution assay
[23] = tested on: Stenotrophomonas maltophilia; test: Antibacterial activity against […] expressing Stenotrophomonas maltophilia isolate 125 after 18 to 24 hrs by two-fold broth microdilution assay; how it was run: as §1
Bacillus cereus [24] = test: Antibacterial activity against Bacillus cereus ATCC 11778 assessed as diameter of zone of inhibition at 30 ug/disc after 24 hrs by disc diffusion method; settings: ATCC 11778, 24 h, read-out: DIZ; how it was run: as §2
Acinetobacter baumannii = test: Antibacterial activity against SIM-1 expressing Acinetobacter baumannii isolate 170 after 18 to 24 hrs by two-fold broth microdilution assay; how it was run: as §3
Escherichia coli [25] = test: Antibacterial activity against TEM-1/SHV-12 expressing Escherichia coli isolate 237 after 18 to 24 hrs by two-fold broth microdilution assay; how it was run: as §3
Pseudomonas aeruginosa [26] = test: Antibacterial activity against GIM-1 expressing Pseudomonas aeruginosa isolate 197 after 18 to 24 hrs by two-fold broth microdilution assay; how it was run: as §1
Aeromonas caviae [27] = test: Antibacterial activity against […] expressing Aeromonas caviae isolate 258 after 18 to 24 hrs by two-fold broth microdilution assay; how it was run: as §1
Escherichia coli [28] = test: Antibacterial activity against […] expressing Escherichia coli isolate 235 after 18 to 24 hrs by two-fold broth microdilution assay; how it was run: as §3
Talaromyces funiculosus = test: Antifungal activity against Penicillium funiculosum FNSST 3724 assessed as diameter of zone of inhibition at 10 ug/disc after 72 hrs by disc diffusion method; settings: FNSST 3724, 72 h, read-out: DIZ
How it was run: (§4)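 The positive control was amphotericin B 10 µg discs on Sabouraud dextrose agar spread with 100 µL of a 10^4 cfu/mL fungal suspension. Plates were kept at 30 °C for 48 h (yeast) or 72 h (molds). Inhibition zone was measured including the 6 mm disc, in triplicate, mean ± SE.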

Candida albicans = test: Antifungal activity against Candida albicans ATCC 10231 assessed as diameter of zone of inhibition at 10 ug/disc after 48 hrs by disc diffusion method; settings: ATCC 10231, 48 h, read-out: DIZ; how it was run: as §4
Aspergillus fumigatus = test: Antifungal activity against Aspergillus fumigatus FNSST 3833 assessed as diameter of zone of inhibition at 10 ug/disc after 72 hrs by disc diffusion method; settings: FNSST 3833, 72 h, read-out: DIZ; how it was run: as §4

For `CO/N=C(\C(=O)N[C@@H]1C(=O)N2C(C(=O)O)=C(COC(C)=O)CS[C@H]12)c1csc(N)n1` [CEFOTAXIME], which MIC (Enterococcus faecalis [1]) is on record?
Its MIC is 0.5 µg/mL (≈ 1.1 µM).

What about the zone of inhibition at 30 µg/disc (Klebsiella pneumoniae [2]) of the same compound?
The zone of inhibition at 30 µg/disc was 21.4 mm.

What about the zone of inhibition at 30 µg/disc (Aeromonas hydrophila [3]) of the same compound?
The zone of inhibition at 30 µg/disc was 14.7 mm.

What about the MIC (Enterobacter cloacae [4]) of the same compound?
Its MIC is 32 µg/mL (≈ 70.3 µM).

And the MIC (Klebsiella pneumoniae [5])?
Its MIC is 64 µg/mL (≈ 141 µM).

And the zone of inhibition at 30 µg/disc (Enterococcus faecalis [6])?
Its zone of inhibition at 30 µg/disc is 23.5 mm.

What about the zone of inhibition at 30 µg/disc (Clostridium perfringens [7]) of the same compound?
The zone of inhibition at 30 µg/disc was 28.5 mm.

And the MIC (Enterobacter cloacae [8])?
Its MIC is over 256 µg/mL.

And the zone of inhibition at 30 µg/disc (Pseudomonas aeruginosa [9])?
Its zone of inhibition at 30 µg/disc is 10.4 mm.

What about the zone of inhibition at 30 µg/disc (Staphylococcus aureus [10]) of the same compound?
The zone of inhibition at 30 µg/disc was 21.7 mm.

And the MIC (Kluyvera intermedia)?
Its MIC is 8 µg/mL (≈ 17.6 µM).

What about the MIC (Aeromonas caviae [11]) of the same compound?
The MIC was 256 µg/mL (≈ 562 µM).

What about the zone of inhibition at 30 µg/disc (Escherichia coli [12]) of the same compound?
Its zone of inhibition at 30 µg/disc is 22.8 mm.

What about the MIC (Aeromonas hydrophila [13]) of the same compound?
Its MIC is 8 µg/mL (≈ 17.6 µM).

What about the MIC (Bacillus cereus [14]) of the same compound?
Its MIC is 0.25 µg/mL (≈ 0.549 µM).

What about the MIC (Escherichia coli [15]) of the same compound?
The MIC was 256 µg/mL (≈ 562 µM).

What about the MIC (Aeromonas hydrophila [16]) of the same compound?
The MIC was 256 µg/mL (≈ 562 µM).

And the MIC (Pseudomonas aeruginosa [17])?
The MIC was 16 µg/mL (≈ 35.1 µM).

What about the MIC (Clostridium perfringens [18]) of the same compound?
Its MIC is 0.1 µg/mL (≈ 0.22 µM).

What about the MIC (Escherichia coli [19]) of the same compound?
The MIC was 0.5 µg/mL (≈ 1.1 µM).

What about the MIC (Klebsiella pneumoniae [20]) of the same compound?
The MIC was 0.5 µg/mL (≈ 1.1 µM).

What about the MIC (Staphylococcus aureus [21]) of the same compound?
The MIC was 0.5 µg/mL (≈ 1.1 µM).

What about the MIC (Enterobacter cloacae [22]) of the same compound?
The MIC was over 128 µg/mL.

What about the MIC [23] of the same compound?
Its MIC is 32 µg/mL (≈ 70.3 µM).

What about the zone of inhibition at 30 µg/disc (Bacillus cereus [24]) of the same compound?
Its zone of inhibition at 30 µg/disc is 26.8 mm.

And the MIC (Acinetobacter baumannii)?
The MIC was over 256 µg/mL.

What about the MIC (Escherichia coli [25]) of the same compound?
Its MIC is over 256 µg/mL.

And the MIC (Pseudomonas aeruginosa [26])?
Its MIC is 256 µg/mL (≈ 562 µM).

And the MIC (Aeromonas caviae [27])?
Its MIC is 258 µg/mL (≈ 566 µM).

What about the MIC (Escherichia coli [28]) of the same compound?
The MIC was over 256 µg/mL.

With `C[C@@H]1[C@H](O)[C@@H](C)/C=C/C=C/C=C/C=C/C=C/C=C/C=C/[C@H](O[C@@H]2O[C@H](C)[C@@H](O)[C@H](N)[C@@H]2O)C[C@@H]2O[C@](O)(C[C@@H](O)C[C@@H](O)[C@H](O)CC[C@@H](O)C[C@@H](O)CC(=O)O[C@H]1C)C[C@H](O)[C@H]2C(=O)O` [AMPHOTERICIN B] as the compound, how does the zone of inhibition at 10 µg/disc (Talaromyces funiculosus) read?
Its zone of inhibition at 10 µg/disc is 18.3 mm.

What about the zone of inhibition at 10 µg/disc (Candida albicans) of the same compound?
Its zone of inhibition at 10 µg/disc is 21.6 mm.

And the zone of inhibition at 10 µg/disc (Aspergillus fumigatus)?
The zone of inhibition at 10 µg/disc was 19.2 mm.
